Entries after “also recorded” stand apart in the source; their conditions may differ. Like-named read-outs stand apart in the source and are kept apart here. Values belong to the compound of their own block, whether it stands above or below them.
Key:
[1] = system: urinary glucose excretion; conditions: cited from earlier work
[2] = type: in vivo, human (Japanese patients with type 2 diabetes mellitus); conditions: for AUC∞ / C max / CL/F / Vd/F / t ½: mean (SD); for t max: median (range)
Procedure, shortened: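 Single oral dose (100 or 200 mg) given before breakfast in a two-period crossover. Blood was drawn pre-dose and at 0.5–72 h (13 samples) into K2EDTA, iced, centrifuged, and plasma stored at −20 °C. Parent drug was measured by HPLC–MS/MS (1–2,000 ng/mL). Metabolites were measured by acetonitrile precipitation then HPLC–MS/MS (5–10,000 ng/mL). Group ratios are least square means with 90 % CI.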

[3] = Urinary pharmacokinetics of unchanged canagliflozin; type: in vivo, human (Japanese patients with type 2 diabetes mellitus); conditions: for Ae0–72h% (cumulative urinary excretion rate from time zero to 72 h) / CLR: mean (SD)
Procedure, shortened: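 Per period, urine was collected at 11–0 h pre-dose, then 0–4.5, 4.5–10.5, 10.5–13, 13–24, 24–48 and 48–72 h after a single oral 100 or 200 mg dose. Volumes were recorded, and mixed aliquots were stored at −20 °C. Parent drug was measured by solid-phase extraction then HPLC–MS/MS (validated 1–2,000 ng/mL).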

[4] = system: urinary glucose excretion; assay: 24-h urinary glucose excretion, change from baseline; type: in vivo, human (Japanese patients with type 2 diabetes mellitus); conditions: both doses
Procedure, shortened: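 Each crossover period gave one oral single dose of test compound (100 or 200 mg) 10 min before breakfast, with ≥14-day washout and fixed meals. Change was taken from the baseline day.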

[5] = Safety: adverse events after single doses; type: in vivo, human (Japanese patients with type 2 diabetes mellitus)
Procedure, shortened: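 Adverse events were recorded with intensity and relation to drug, then coded by system organ class and preferred term (MedDRA/J 15.0). Adverse drug reactions were events the investigator judged reasonably related. Also checked: laboratory tests, renal function, vital signs, body weight and 12-lead ECG. Patients were hospitalised and received single 100 and 200 mg oral doses in crossover.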

[6] = single dose of canagliflozin 100 mg; non-Japanese patients with normal renal function or mild renal impairment; cited from earlier work
[7] = Japanese patients with type 2 diabetes; cited from earlier work
blood glucose = conditions: phase III; non-Japanese type 2 diabetes patients with moderate renal impairment (eGFR ≥30 and <50 mL/min/1.73 m^2); cited from earlier work
[8] = cited from earlier work
[9] = canagliflozin 100 mg single dose
[10] = canagliflozin 100 mg single dose, moderate renal impairment (n = 12)
[11] = canagliflozin 100 mg, moderate renal impairment (n = 12)
[12] = canagliflozin 100 mg, normal renal function or mild renal impairment (n = 12)
[13] = canagliflozin 200 mg single dose
[14] = canagliflozin 200 mg single dose, moderate renal impairment (n = 12)
[15] = canagliflozin 200 mg, moderate renal impairment (n = 12)
[16] = canagliflozin 200 mg, normal renal function or mild renal impairment (n = 12)
[17] = Moderate renal impairment, canagliflozin 100 mg (n = 12)
[18] = Moderate renal impairment, canagliflozin 200 mg (n = 12)
[19] = Normal renal function or mild renal impairment, canagliflozin 100 mg (n = 12)
[20] = Normal renal function or mild renal impairment, canagliflozin 200 mg (n = 12)
[21] = single doses of 100 and 200 mg, all patients

Structure (SMILES): OC[C@H]1O[C@@H](c2ccc(F)c(Cc3cc4ccccc4s3)c2)[C@H](O)[C@@H](O)[C@@H]1O [Ipragliflozin]
UGE in each estimated GFR (eGFR) class [1]: significantly increased

time to reach maximum concentration (C max), median ([2]; 100 and 200 mg single doses): ≤ 1 h
AUC∞ ratio (90 % CI) of least square means, moderate renal impairment relative to normal renal function or mild renal impairment [2, 9]: 1.258 (1.061–1.490)
C max ratio (90 % CI) of least square means, moderate renal impairment relative to normal renal function or mild renal impairment [2, 9]: 0.982 (0.821–1.173)
AUC∞ ratio (90 % CI) of least square means, moderate renal impairment relative to normal renal function or mild renal impairment ([2]; canagliflozin 100 mg single dose, listed as canagliflozin): 1.258 [1.061–1.490]
AUC∞ [2, 10]: 8,766 (2551) ng·h/mL
C max [2, 10]: 1,197.13 (310.56) ng/mL
CL/F [2, 11]: 12.15 (2.87) L/h
Vd/F [2, 11]: 264 (81) L
t ½ [2, 11]: 15.50 (4.35) h
t max [2, 11]: 1.0 (1.0–3.0) h
CL/F [2, 12]: 15.24 (3.65) L/h
Vd/F [2, 12]: 269 (66) L
t ½ [2, 12]: 12.58 (3.14) h
t max [2, 12]: 1.0 (1.0–3.0) h
AUC∞ ratio (90 % CI) of least square means, moderate renal impairment relative to normal renal function or mild renal impairment [2, 13]: 1.216 (1.026–1.441)
C max ratio (90 % CI) of least square means, moderate renal impairment relative to normal renal function or mild renal impairment [2, 13]: 0.989 (0.827–1.182)
AUC∞ ratio (90 % CI) of least square means, moderate renal impairment relative to normal renal function or mild renal impairment ([2]; canagliflozin 200 mg single dose, listed as canagliflozin): 1.216 [1.026–1.441]
AUC∞ [2, 14]: 17,835 (4434) ng·h/mL
C max [2, 14]: 2,333.36 (414.90) ng/mL
CL/F [2, 15]: 11.73 (2.36) L/h
Vd/F [2, 15]: 242 (67) L
t ½ [2, 15]: 15.15 (6.68) h
t max [2, 15]: 1.0 (1.0–2.0) h
CL/F [2, 16]: 14.43 (3.73) L/h
Vd/F [2, 16]: 244 (53) L
t ½ [2, 16]: 12.10 (2.66) h
t max [2, 16]: 1.0 (1.0–6.0) h
half-life (t ½) ([2]; patients with normal or mild renal impairment, both doses): over 12 h
AUC from time zero to 24 h ([2]; single dose of 100 mg, Japanese population with mild or no renal impairment): 5,645 ng·h/mL
amount of canagliflozin excreted into urine from 0 to 72 h (urinary excretion ratio of unchanged drug) ([3]; % of the dose, both doses): < 1%
Ae0–72h% (cumulative urinary excretion rate from time zero to 72 h) [3, 11]: 0.538 (0.229) %
CLR [3, 11]: 0.064 (0.021) L/h
Ae0–72h% (cumulative urinary excretion rate from time zero to 72 h) [3, 12]: 0.541 (0.168) %
CLR [3, 12]: 0.085 (0.037) L/h
Ae0–72h% (cumulative urinary excretion rate from time zero to 72 h) [3, 15]: 0.480 (0.143) %
CLR [3, 15]: 0.058 (0.022) L/h
Ae0–72h% (cumulative urinary excretion rate from time zero to 72 h) [3, 16]: 0.559 (0.182) %
CLR [3, 16]: 0.080 (0.029) L/h
Structure (SMILES): Cc1ccc([C@@H]2O[C@H](CO)[C@@H](O)[C@H](O)[C@H]2O)cc1Cc1ccc(-c2ccc(F)cc2)s1 [Canagliflozin, canagliflozin]
ΔUGE24 h in moderate renal impairment relative to normal renal function or mild renal impairment [4]: approximately 70%
Adverse events Total: Incidence [5, 17]: 25.0%
Adverse events Total: No. of events [5, 17]: 3
Adverse events Total: No. of subjects [5, 17]: 3
Back pain: Incidence [5, 17]: 0.0%
Back pain: No. of events [5, 17]: 0
Back pain: No. of subjects [5, 17]: 0
Blood CPK increased: Incidence [5, 17]: 0.0%
Blood CPK increased: No. of events [5, 17]: 0
Blood CPK increased: No. of subjects [5, 17]: 0
Blood creatinine increased: Incidence [5, 17]: 0.0%
Blood creatinine increased: No. of events [5, 17]: 0
Blood creatinine increased: No. of subjects [5, 17]: 0
Blood glucose increased: Incidence [5, 17]: 0.0%
Blood glucose increased: No. of events [5, 17]: 0
Blood glucose increased: No. of subjects [5, 17]: 0
Constipation: Incidence [5, 17]: 0.0%
Constipation: No. of events [5, 17]: 0
Constipation: No. of subjects [5, 17]: 0
Diarrhea: Incidence [5, 17]: 0.0%
Diarrhea: No. of events [5, 17]: 0
Diarrhea: No. of subjects [5, 17]: 0
Nasopharyngitis: Incidence [5, 17]: 8.3%
Nasopharyngitis: No. of events [5, 17]: 1
Nasopharyngitis: No. of subjects [5, 17]: 1
Pollakiuria: Incidence [5, 17]: 8.3%
Pollakiuria: No. of events [5, 17]: 1
Pollakiuria: No. of subjects [5, 17]: 1
Protein urine present: Incidence [5, 17]: 8.3%
Protein urine present: No. of events [5, 17]: 1
Protein urine present: No. of subjects [5, 17]: 1
Adverse events Total: Incidence [5, 18]: 8.3%
Adverse events Total: No. of events [5, 18]: 1
Adverse events Total: No. of subjects [5, 18]: 1
Back pain: Incidence [5, 18]: 0.0%
Back pain: No. of events [5, 18]: 0
Back pain: No. of subjects [5, 18]: 0
Blood CPK increased: Incidence [5, 18]: 0.0%
Blood CPK increased: No. of events [5, 18]: 0
Blood CPK increased: No. of subjects [5, 18]: 0
Blood creatinine increased: Incidence [5, 18]: 0.0%
Blood creatinine increased: No. of events [5, 18]: 0
Blood creatinine increased: No. of subjects [5, 18]: 0
Blood glucose increased: Incidence [5, 18]: 0.0%
Blood glucose increased: No. of events [5, 18]: 0
Blood glucose increased: No. of subjects [5, 18]: 0
Constipation: Incidence [5, 18]: 0.0%
Constipation: No. of events [5, 18]: 0
Constipation: No. of subjects [5, 18]: 0
Diarrhea: Incidence [5, 18]: 0.0%
Diarrhea: No. of events [5, 18]: 0
Diarrhea: No. of subjects [5, 18]: 0
Nasopharyngitis: Incidence [5, 18]: 8.3%
Nasopharyngitis: No. of events [5, 18]: 1
Nasopharyngitis: No. of subjects [5, 18]: 1
Pollakiuria: Incidence [5, 18]: 0.0%
Pollakiuria: No. of events [5, 18]: 0
Pollakiuria: No. of subjects [5, 18]: 0
Protein urine present: Incidence [5, 18]: 0.0%
Protein urine present: No. of events [5, 18]: 0
Protein urine present: No. of subjects [5, 18]: 0
Adverse events Total: Incidence [5, 19]: 16.7%
Adverse events Total: No. of events [5, 19]: 3
Adverse events Total: No. of subjects [5, 19]: 2
Back pain: Incidence [5, 19]: 8.3%
Back pain: No. of events [5, 19]: 1
Back pain: No. of subjects [5, 19]: 1
Blood CPK increased: Incidence [5, 19]: 0.0%
Blood CPK increased: No. of events [5, 19]: 0
Blood CPK increased: No. of subjects [5, 19]: 0
Blood creatinine increased: Incidence [5, 19]: 0.0%
Blood creatinine increased: No. of events [5, 19]: 0
Blood creatinine increased: No. of subjects [5, 19]: 0
Blood glucose increased: Incidence [5, 19]: 0.0%
Blood glucose increased: No. of events [5, 19]: 0
Blood glucose increased: No. of subjects [5, 19]: 0
Constipation: Incidence [5, 19]: 8.3%
Constipation: No. of events [5, 19]: 1
Constipation: No. of subjects [5, 19]: 1
Diarrhea: Incidence [5, 19]: 8.3%
Diarrhea: No. of events [5, 19]: 1
Diarrhea: No. of subjects [5, 19]: 1
Nasopharyngitis: Incidence [5, 19]: 0.0%
Nasopharyngitis: No. of events [5, 19]: 0
Nasopharyngitis: No. of subjects [5, 19]: 0
Pollakiuria: Incidence [5, 19]: 0.0%
Pollakiuria: No. of events [5, 19]: 0
Pollakiuria: No. of subjects [5, 19]: 0
Protein urine present: Incidence [5, 19]: 0.0%
Protein urine present: No. of events [5, 19]: 0
Protein urine present: No. of subjects [5, 19]: 0
Adverse events Total: Incidence [5, 20]: 25.0%
Adverse events Total: No. of events [5, 20]: 4
Adverse events Total: No. of subjects [5, 20]: 3
Back pain: Incidence [5, 20]: 0.0%
Back pain: No. of events [5, 20]: 0
Back pain: No. of subjects [5, 20]: 0
Blood CPK increased: Incidence [5, 20]: 8.3%
Blood CPK increased: No. of events [5, 20]: 1
Blood CPK increased: No. of subjects [5, 20]: 1
Blood creatinine increased: Incidence [5, 20]: 8.3%
Blood creatinine increased: No. of events [5, 20]: 1
Blood creatinine increased: No. of subjects [5, 20]: 1
Blood glucose increased: Incidence [5, 20]: 8.3%
Blood glucose increased: No. of events [5, 20]: 1
Blood glucose increased: No. of subjects [5, 20]: 1
Constipation: Incidence [5, 20]: 0.0%
Constipation: No. of events [5, 20]: 0
Constipation: No. of subjects [5, 20]: 0
Diarrhea: Incidence [5, 20]: 0.0%
Diarrhea: No. of events [5, 20]: 0
Diarrhea: No. of subjects [5, 20]: 0
Nasopharyngitis: Incidence [5, 20]: 8.3%
Nasopharyngitis: No. of events [5, 20]: 1
Nasopharyngitis: No. of subjects [5, 20]: 1
Pollakiuria: Incidence [5, 20]: 0.0%
Pollakiuria: No. of events [5, 20]: 0
Pollakiuria: No. of subjects [5, 20]: 0
Protein urine present: Incidence [5, 20]: 0.0%
Protein urine present: No. of events [5, 20]: 0
Protein urine present: No. of subjects [5, 20]: 0
adverse events considered related to the study drug [5, 21]: Only one case of pollakiuria and one of diarrhea were considered to be related to the study drug
hypoglycemia [5, 21]: no patient developed hypoglycemia; also recorded: None of the patients developed hypoglycemia; also recorded: no cases of hypoglycemia
mean 24-h urinary excretion ratio [6]: 0.55%
body weight [7]: significantly reduced
blood glucose-lowering effect compared with placebo (blood glucose): significant blood glucose-lowering effect

Structure (SMILES): OC[C@H]1O[C@@H](c2ccc(Cl)c(Cc3ccc(O[C@H]4CCOC4)cc3)c2)[C@H](O)[C@@H](O)[C@@H]1O [empagliflozin]
CLR in patients with moderate renal impairment [8]: decreased
systemic exposure in patients with moderate renal impairment [8]: moderately increased

Structure (SMILES): CCOc1ccc(Cc2cc([C@@H]3O[C@H](CO)[C@@H](O)[C@H](O)[C@H]3O)ccc2Cl)cc1 [dapagliflozin]
C max and AUC as a function of renal function [8]: increased incrementally with declining renal function

From PMC4168221 (Clinical Drug Investigation, 2014)
